# Measurements as given in ChEMBL document CHEMBL4689842, “EUbOPEN Chemogenomics Library wave 1” (2021).
# What was measured:
# Assay type in all cases: toxicity, cell-based
# HEK-293T [1] = assay: Incucyte cell viability with HEK293T; details: human, 10 µM, compound concentration 10 uM; further: filed as whole numbers so only -1 and 0 and 1 occur
# Fibroblast = assay: Incucyte cell viability with human fibroblast; details: 10 µM, compound concentration 10 uM; further: filed as whole numbers so only -1 and 0 and 1 occur
# HEK-293T [2] = assay: Multiplex assay against HEK293T; details: human;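 on Population Tubulin-Different-Phenotype (%): share of the cells with healthy nuclei that show this phenotype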
# Method in brief: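 At seeding, live cells were stained with Hoechst33342, BioTracker Green Microtubule Cytoskeleton Dye, MitoTracker Red and Annexin V Alexa Fluor 680. After compound addition they were imaged on a CQ1 microscope at 37°C and 5% CO2, and CellPathfinder machine-learning gating sorted them into Hoechst high-intensity objects or normal cells, with normal cells further split into healthy, pyknosed or fragmented nuclei and pyknosed cells into mitotic or apoptotic. Tubulin, mitochondrial-mass and membrane-permeability phenotypes are given as per cents of cells with healthy nuclei.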
# [3] = 0 h, replicate number 1, timepoint 0 hours
# [4] = 12 h, replicate number 1, timepoint 12 hours
# [5] = 18 h, replicate number 1, timepoint 18 hours
# [6] = 24 h, replicate number 1, timepoint 24 hours
# [7] = 12 h, 1 µM, compound concentration 1 uM, replicate 1
# [8] = 12 h, 1 µM, compound concentration 1 uM, replicate 2
# [9] = 12 h, 10 µM, compound concentration 10 uM, replicate 1
# [10] = 12 h, 10 µM, compound concentration 10 uM, replicate 2
# [11] = 24 h, 1 µM, compound concentration 1 uM, replicate 1
# [12] = 24 h, 1 µM, compound concentration 1 uM, replicate 2
compound,measurement,setting,value
CC(C)N1CCC(C)(C)c2cc(C#Cc3ccc(C(=O)O)cc3)ccc21,Growth Rate,HEK-293T [1]; [3],1
same,Growth Rate,"HEK-293T [1]; 0 h, replicate number 2, timepoint 0 hours",0
same,Growth Rate,"HEK-293T [1]; 6 h, replicate number 1, timepoint 6 hours",1
same,Growth Rate,HEK-293T [1]; [4],0
same,Growth Rate,HEK-293T [1]; [5],0
same,Growth Rate,HEK-293T [1]; [6],0
same,Growth Rate,Fibroblast; [3],0
same,Growth Rate,"Fibroblast; 6 h, replicate number 2, timepoint 6 hours",0
same,Growth Rate,Fibroblast; [4],0
same,Growth Rate,"Fibroblast; 12 h, replicate number 2, timepoint 12 hours",1
same,Growth Rate,Fibroblast; [5],0
same,Growth Rate,Fibroblast; [6],0
same,Population Apoptotic (%),HEK-293T [2]; [7],60%
same,Population Fragmented Nuclei (%),HEK-293T [2]; [7],13%
same,Population Healthy Nuclei (%),HEK-293T [2]; [7],45%
same,Population Hoechst High Intensity Objects (%),HEK-293T [2]; [7],17%
same,Population Membrane Permeable-Phenotype (%),HEK-293T [2]; [7],2%
same,Population Mitochondria Different-Phenotype (%),HEK-293T [2]; [7],74%
same,Population Mitotic Cells (%),HEK-293T [2]; [7],40%
same,Population Normal (%),HEK-293T [2]; [7],82%
same,Population Pyknosed Nuclei (%),HEK-293T [2]; [7],41%
same,Population Tubulin-Different-Phenotype (%),HEK-293T [2]; [7],43%
same,Total Cell Count,HEK-293T [2]; [7],278
same,Population Apoptotic (%),HEK-293T [2]; [8],18%
same,Population Fragmented Nuclei (%),HEK-293T [2]; [8],4%
same,Population Healthy Nuclei (%),HEK-293T [2]; [8],54%
same,Population Hoechst High Intensity Objects (%),HEK-293T [2]; [8],8%
same,Population Membrane Permeable-Phenotype (%),HEK-293T [2]; [8],8%
same,Population Mitochondria Different-Phenotype (%),HEK-293T [2]; [8],12%
same,Population Mitotic Cells (%),HEK-293T [2]; [8],81%
same,Population Normal (%),HEK-293T [2]; [8],91%
same,Population Tubulin-Different-Phenotype (%),HEK-293T [2]; [8],6%
same,Total Cell Count,HEK-293T [2]; [8],156
same,Population Apoptotic (%),HEK-293T [2]; [9],52%
same,Population Fragmented Nuclei (%),HEK-293T [2]; [9],51%
same,Population Healthy Nuclei (%),HEK-293T [2]; [9],40%
same,Population Hoechst High Intensity Objects (%),HEK-293T [2]; [9],64%
same,Population Membrane Permeable-Phenotype (%),HEK-293T [2]; [9],5%
same,Population Mitochondria Different-Phenotype (%),HEK-293T [2]; [9],66%
same,Population Mitotic Cells (%),HEK-293T [2]; [9],47%
same,Population Normal (%),HEK-293T [2]; [9],35%
same,Population Pyknosed Nuclei (%),HEK-293T [2]; [9],8%
same,Population Tubulin-Different-Phenotype (%),HEK-293T [2]; [9],23%
same,Total Cell Count,HEK-293T [2]; [9],563
same,Population Apoptotic (%),HEK-293T [2]; [10],16%
same,Population Fragmented Nuclei (%),HEK-293T [2]; [10],32%
same,Population Healthy Nuclei (%),HEK-293T [2]; [10],61%
same,Population Hoechst High Intensity Objects (%),HEK-293T [2]; [10],44%
same,Population Membrane Permeable-Phenotype (%),HEK-293T [2]; [10],4%
same,Population Mitochondria Different-Phenotype (%),HEK-293T [2]; [10],12%
same,Population Mitotic Cells (%),HEK-293T [2]; [10],83%
same,Population Normal (%),HEK-293T [2]; [10],55%
same,Population Pyknosed Nuclei (%),HEK-293T [2]; [10],5%
same,Population Tubulin-Different-Phenotype (%),HEK-293T [2]; [10],5%
same,Total Cell Count,HEK-293T [2]; [10],405
same,Population Apoptotic (%),HEK-293T [2]; [11],58%
same,Population Fragmented Nuclei (%),HEK-293T [2]; [11],13%
same,Population Healthy Nuclei (%),HEK-293T [2]; [11],45%
same,Population Hoechst High Intensity Objects (%),HEK-293T [2]; [11],19%
same,Population Membrane Permeable-Phenotype (%),HEK-293T [2]; [11],6%
same,Population Mitochondria Different-Phenotype (%),HEK-293T [2]; [11],52%
same,Population Mitotic Cells (%),HEK-293T [2]; [11],41%
same,Population Normal (%),HEK-293T [2]; [11],80%
same,Population Pyknosed Nuclei (%),HEK-293T [2]; [11],41%
same,Population Tubulin-Different-Phenotype (%),HEK-293T [2]; [11],49%
same,Total Cell Count,HEK-293T [2]; [11],315
same,Population Apoptotic (%),HEK-293T [2]; [12],14%
same,Population Fragmented Nuclei (%),HEK-293T [2]; [12],4%
same,Population Healthy Nuclei (%),HEK-293T [2]; [12],59%
same,Population Hoechst High Intensity Objects (%),HEK-293T [2]; [12],4%
same,Population Membrane Permeable-Phenotype (%),HEK-293T [2]; [12],7%
